Test [1] in a line: inhibitors of TNFa-induced NFkB p65 translocation, primary screen, imaging, HUVEC, MLSMR starter and 10KST1 sets (AID 438).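 Also: compound added about 3h40 before a 20 min TNFalpha stimulation.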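 As to inhibition: signal is the nuclear over cytoplasmic p65 intensity ratio per well.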 The settings on record: HUVEC TNFa-induced p65 nuclear translocation; cell count: measured here: nuclei count (cytotoxicity indicator), at 2.08 µM; inhibition: at 2 µM, stronger effect = higher value, 0% TNFa-plus-vehicle, 100% no-TNFa wells.
The nature of test [2]: reduction of polyQ htt aggregates in cells – imaging, exon1htt(103Q)mCFP cells, high-content imaging, primary screen (AID 483;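 active = visual image review flags a hit and inhibition of aggregation exceeds 20%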;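 also: compound exposure lasted 3 days before fixation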;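 as to nuclei count: percent of the per-plate median nuclei count of sample wells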). The note with it: exon1htt(103Q)mCFP cell line, aggregate imaging, at 2 µM; inhibition of aggregation: stronger effect = higher value; nuclei count: measured here: cell count, toxicity.
A short description of test [3]: endothelial E-selectin expression blockers – imaging, HUVEC, immunofluorescence, MLSMR starter and 10KST1 sets, primary screen (AID 487;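 active = visually confirmed hit in the image check and inhibition above 20%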;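 as to inhibition: signal is fraction of cell area covered by stained E-selectin grains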;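 as to nuclei count: 100% = median nuclei count of all wells on the same plate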). The note with it: HUVEC TNFalpha-induced E-selectin immunofluorescence imaging, at 2 µM; inhibition: stronger effect = higher value; nuclei count: measured here: cell number, toxicity.
Test [4] concerns the target Voltage-gated potassium channel subunit beta-2 (Rattus norvegicus) (UniProt P62483). Put plainly: inhibitors of rat Kvbeta2 reductase activity – biochemical, NADPH fluorescence, primary screen (AID 622;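 active = fluorescence slope higher than the sample average by over 3 SD, cut at about -0.22 in these data, passing the limit was not always enough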;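 also: slope of raw intensity against log time taken from 70 to 1610 s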). The note with it: recombinant KvBeta, 4-cyanobenzaldehyde reduction, at 10 µM, stronger effect = higher value.
Test [5] shares this target. Briefly: enhancers of rat Kvbeta2 NADPH turnover – biochemical, NADPH fluorescence, primary screen (AID 623;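 active = NADPH fluorescence slope more negative than the mean of all samples by about 3 SD, 99.7% confidence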;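 also: fluorescence intensity change per second fitted from 20 to 320 s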). The settings on record: Recombinant KvBeta, NADPH fluorescence decrease slope, 10 min; at 10 µM; stronger effect = lower value.
The target of test [6] is Alpha-2C adrenergic receptor (Homo sapiens) (UniProt P18825). Briefly: compounds altering alpha2C-coupled GIRK flux – cell-based, HEK293 alpha2C/GIRK1/2, thallium flux, primary screen (AID 624;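 active = fluorescence slope after compound addition differing from the mean of all screened samples at 99.7% confidence, in either direction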;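 also: slope of fluorescence ratio to pre-addition baseline per second over 15 to 24 s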). The note with it: thallium flux BTC fluorescence, at 10 µM, actives lie on both sides.
Sequence of Alpha-2C adrenergic receptor (Homo sapiens) (P18825 whole entry, looked up): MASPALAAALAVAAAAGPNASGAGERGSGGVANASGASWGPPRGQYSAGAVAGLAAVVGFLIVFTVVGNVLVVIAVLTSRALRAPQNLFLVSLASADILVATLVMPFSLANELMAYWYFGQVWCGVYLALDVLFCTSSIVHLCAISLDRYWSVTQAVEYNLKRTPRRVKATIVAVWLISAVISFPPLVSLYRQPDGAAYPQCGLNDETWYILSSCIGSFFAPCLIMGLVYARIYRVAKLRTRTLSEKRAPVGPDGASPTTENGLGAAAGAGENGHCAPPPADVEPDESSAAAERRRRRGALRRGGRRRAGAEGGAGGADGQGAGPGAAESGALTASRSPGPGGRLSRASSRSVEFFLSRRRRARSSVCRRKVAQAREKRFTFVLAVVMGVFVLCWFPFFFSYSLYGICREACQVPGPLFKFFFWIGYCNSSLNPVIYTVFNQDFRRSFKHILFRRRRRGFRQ
Test [7] in a line: inhibitors of larval lipid processing in zebrafish, primary screen, whole organism, PED6 fluorescence, gall bladder and intestine (AID 686;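 active = a full or partial loss of lipid-probe fluorescence in the fish gall bladder, intestine or both, judged by eye; inactive = no fluorescence loss, or compound toxic to the fish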;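 also: larvae 5 to 7 days old with five fish per well; signal comes from phospholipase A2 cleavage of quenched PED6 carried via bile; overnight exposure to compound and PED6 before scoring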). The settings on record: Zebrafish larvae PED6 lipid processing, fluorescence scoring; screened at 20 µM (by protocol). The gist of the method:
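Also added: quenched phospholipase substrate PED6, 100 nM final, ingested by larvae; System: zebrafish larvae, 5-7 d; Quantity: 5 larvae per well; Compound: 20 µM single dose; Schedule: overnight compound and PED6 incubation; Read-out: visual per-well fluorescence inhibition score; Measured by: By-eye fluorescence microscopy; Medium: E3.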

Test [8] in a line: blockers of RIG-like receptor reporter activation – cell-based, Sendai virus stimulus, luciferase, 10K MLSCN set, TLR/RLR signaling modifier project, primary screen (AID 602276;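 active = inhibition at or above 50% at 10 µM; inactive = inhibition below 50%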;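 also: firefly luciferase from ISG56 promoter only with Renilla not read in this screen; 0% = Sendai virus plus DMSO and 100% = medium plus DMSO without virus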). The note with it: HEK293 RL24 IRF3 luciferase reporter, at 10 µM, stronger effect = higher value. For orientation: In a reporter assay the amount or activity of a reporter protein is the signal.
Test [9] is described as follows: TLR3 IRF3 reporter activation blockers – cell-based, poly I:C stimulus, luciferase, 10K MLSCN set, primary screen (AID 602277;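 active = inhibition of the reporter signal at or above 50%; inactive = inhibition below 50%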). The settings on record: HEK293-TLR3 RL24 IRF3 luciferase reporter, at 10 µM, stronger effect = higher value.

SMILES strings stand for the structures. Activity calls are given as the source filed them.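 The calls were made as follows, unless noted: active = inhibition above 20% together with a positive visual image hit; inconclusive = visual image hit but inhibition not above 20%; inactive = no visual image hit.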

The record followed here is PubChem BioAssay.

Sequence of Voltage-gated potassium channel subunit beta-2 (Rattus norvegicus) (P62483 whole entry, looked up): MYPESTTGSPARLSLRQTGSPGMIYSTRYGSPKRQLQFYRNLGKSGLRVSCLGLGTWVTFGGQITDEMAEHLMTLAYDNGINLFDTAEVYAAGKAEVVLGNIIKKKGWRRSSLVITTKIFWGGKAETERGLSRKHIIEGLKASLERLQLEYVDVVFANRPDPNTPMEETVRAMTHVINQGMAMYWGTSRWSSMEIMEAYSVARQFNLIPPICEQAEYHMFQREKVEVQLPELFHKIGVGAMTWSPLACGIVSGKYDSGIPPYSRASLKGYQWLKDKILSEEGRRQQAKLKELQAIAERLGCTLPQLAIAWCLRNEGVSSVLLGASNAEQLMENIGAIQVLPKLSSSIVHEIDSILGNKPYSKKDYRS

In the case of `O=C(NC1CCCC1)C(NS(=O)(=O)c1cccc2nsnc12)c1ccccc1` (stereo not given), the cell count in [1] came to 309. Moreover, the inhibition in [1] was -16.3% (inactive); in [3] it was -22.2% (inactive); in [8], 17.9% (inactive); in [9], 17.3% (inactive). Besides, the inhibition of aggregation in [2] was 2.5% (inactive). Besides, the nuclei count in test [2] is 103%; in test [3] it was 109%. Also, the fluorescence slope in [4] was -0.329 (inactive). In test [5], the NADPH fluorescence slope is 1.1e-05 (inactive). Besides, the slope in test [6] is 0.0045 (inactive). Moreover, in test [7], the result was inactive.
Take `Cc1cccc(N(CC(=O)N2CCCC2)S(=O)(=O)c2ccccc2)c1C`: the cell count in test [1] was determined as 288. In addition, the inhibition in test [1] was -2.3% (inactive); in test [3], -156% (inactive); in test [8] it was -11.4% (inactive); in [9], -6.79% (inactive). Besides, the inhibition of aggregation in [2] is 23.9% (inactive). Further, the values for the nuclei count in test [2] and in test [3] were 87.6% and 98.1%, respectively. The fluorescence slope in [4] is -0.423 (inactive). Also, the NADPH fluorescence slope in test [5] is -4.5e-05 (inactive). In addition, in test [6], the slope was 0.00511 (inactive). For the same compound, the result in test [7] was inactive.
Regarding `Cc1ccc(S(=O)(=O)N2CCN(C(=O)N3CCOCC3)C2C)cc1` (stereo not given), the cell count in test [1] came out at 469. Besides, the inhibition was 7.3% (inactive) in [1], -48.1% (inactive) in [3], 11.8% (inactive) in test [8] and 45.8% (inactive) in [9]. Moreover, the inhibition of aggregation in [2] was 12.7% (inactive). The nuclei count in test [2] came out at 102%; in [3], 108%. Moreover, the fluorescence slope in test [4] is -0.439 (inactive). In addition, in test [5], the NADPH fluorescence slope is -5.1e-05 (inactive). Also, the slope in test [6] was 0.00556 (inactive). Besides, the compound was classed as inactive in [7].
For the compound `Cc1ccc(Cl)cc1N1CCN(C(=O)c2cn(C)c(=O)c3c2c2ccccc2n3C)CC1`, the cell count in test [1] was determined as 270. The inhibition in test [1] is -3.3% (inactive); in test [3], -33.6% (inactive); in test [8] it was 16.1% (inactive); in [9] it was 28% (inactive). The inhibition of aggregation in test [2] is 17.2% (inactive). The nuclei count in [2] worked out at 8%; in test [3], 114%. The fluorescence slope in test [4] was -0.352 (inactive). Moreover, the NADPH fluorescence slope in test [5] is -2e-05 (inactive). For the same compound, the slope in test [6] is 0.00673 (inactive). Further, in [7], the outcome was inactive.
Take `N#CC1=C(N)N2C(=C(C#N)C13CCCCC3)SC1CCCCC12O` (stereo not given): the cell count in test [1] worked out at 322. Further, the inhibition in test [1] is 11.4% (inactive); in test [3], -4.6% (inactive); in test [8], 19% (inactive); in [9], 24.3% (inactive). The inhibition of aggregation in test [2] is 3.6% (inactive). Also, the nuclei count was determined as 91.5% in test [2] and 116% in test [3]. The fluorescence slope in test [4] was -0.405 (inactive). The NADPH fluorescence slope in [5] was 1.2e-05 (inactive). In addition, the slope in test [6] is 0.00499 (inactive). Besides, in test [7], the call was inactive.
On to `c1ccc(OCCCn2nnc(-c3ccncc3)n2)cc1`, for which the cell count in test [1] is 604. Besides, the inhibition in test [1] is -9.9% (inactive); in test [3], -57.3% (inactive); in [8] it was 13.2% (inactive); in test [9] it was -7.55% (inactive). In addition, in test [2], the inhibition of aggregation was 2.3% (inactive). In addition, the nuclei count in test [2] came out at 91.9%; in test [3], 114%. Also, the fluorescence slope in [4] was -0.454 (inactive). The NADPH fluorescence slope in test [5] was -2.7e-05 (inactive). The slope in test [6] was 0.00445 (inactive). The result in test [7] was inactive.
On to `CN(C)C(CNC(=O)Nc1cccc(Cl)c1)c1cccnc1` (stereo not given), for which, in test [1], the cell count is 298. For the same compound, the inhibition was -5.5% (inactive) in [1], -40.7% (inactive) in test [3], 18.9% (inactive) in test [8] and 26.3% (inactive) in test [9]. Further, the inhibition of aggregation in test [2] is 1.1% (inactive). The nuclei count stood at 67.5% in test [2] and 115% in test [3]. Also, in test [4], the fluorescence slope was -0.427 (inactive). Also, the NADPH fluorescence slope in test [5] is -5.1e-06 (inactive). Besides, the slope in [6] was 0.00889 (active). In test [7], the result was inactive.
With `Cc1cccc(C)c1NC(=O)COC(=O)c1nonc1N`, in test [1], the cell count was determined as 429. In addition, the inhibition is -1.3% (inactive) in test [1], 32.7% (inactive) in test [3], 4.72% (inactive) in [8] and 2% (inactive) in [9]. Besides, in test [2], the inhibition of aggregation was 3.6% (inactive). In addition, the nuclei count in [2] is 99.3%; in [3] it was 87.2%. Further, the fluorescence slope in [4] is -0.34 (inactive). In addition, in test [5], the NADPH fluorescence slope is -6.4e-05 (inactive). Moreover, the slope in [6] was 0.0052 (inactive). The outcome in [7] was inactive.
As to `O=C(NCCCN1CCCC1=O)c1cccnc1`, the cell count in [1] came to 364. Moreover, the inhibition in test [1] was 2.5% (inactive); in [3], 35.2% (inactive); in test [8] it was -11.4% (inactive); in test [9], -7.12% (inactive). Further, the inhibition of aggregation in [2] was -3.8% (inactive). The results for the nuclei count in test [2] and in test [3] were 108% and 100%, respectively. For the same compound, the fluorescence slope in [4] is -0.432 (inactive). Also, the NADPH fluorescence slope in test [5] is -4.3e-06 (inactive). Besides, the slope in [6] was 0.00372 (inactive). Also, the compound was classed as inactive in test [7].
For the compound `CCC1CCCCN1CCCNC(=O)c1ccc(CS(=O)(=O)Cc2ccccc2F)o1` (stereo not given), in [1], the cell count was determined as 618. The inhibition in test [1] is -20.5% (inactive); in [3], -64.6% (inactive); in [8], 6.88% (inactive); in [9], 20.5% (inactive). In test [2], the inhibition of aggregation was 7.5% (inactive). The results for the nuclei count in [2] and in test [3] were 94.4% and 91%, respectively. For the same compound, in test [4], the fluorescence slope was -0.416 (inactive). In test [5], the NADPH fluorescence slope was -5.4e-05 (inactive). The slope in [6] is 0.00482 (inactive). Further, the result in test [7] was inactive.

Broadly, the inhibition is the relative decrease from the control value, in per cent.
